Results on 33 compounds are retold here after ChEMBL document CHEMBL3763114, “Syntheses and biological evaluation of 1,2,3-triazole and 1,3,4-oxadiazole derivatives of imatinib” (Bioorg Med Chem Lett, 2016).

Data set [1] is described as follows: Antiproliferative activity against human KG1a cells assessed as inhibition of cell survival after 72 hrs by MTT assay. It is filed as functional, cell-based. To be noted: KG-1a. The method, boiled down:
(§1)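 Each of the three leukemia lines (K562, HL60, KG1a) was incubated with the compounds for 72 h. The survival rate was then read by MTT viability assay, with imatinib run as the positive control. Inhibitory activity is reported as IC50 in μM.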

For data set [2], the system named is K562. Description: Antiproliferative activity against human K562 cells assessed as inhibition of cell survival after 72 hrs by MTT assay. It is filed as functional, cell-based. The following applies: K562, 72 h. An outline of the steps:
as §1
In general terms: Tetrazolium assays rely on reduction of a dye to a coloured formazan, in cell work by metabolically active cells.

Data set [3] can be described thus: Antiproliferative activity against human HL60 cells assessed as inhibition of cell survival after 72 hrs by MTT assay. It is filed as functional, cell-based. To be noted: HL-60, 72 h. The method, boiled down: as §1
Data set [4] in a line: Cytotoxicity against human 293T cells assessed as growth inhibition. It is filed as cell-based, HEK-293T.
Data set [5] is described as follows: Potency index, ratio of imatinib IC50 to compound IC50 for antiproliferative activity against human KG1a cells. It counts as functional.
Data set [6] deals with K562. Nature of the data set: Antiproliferative activity against human K562 cells assessed as reduction in cell viability after 72 hrs by resazurin assay. It is filed as functional, cell-based. To be noted: K562, 72 h. (The colour change of resazurin is a common sign of viable cells or microbes.)

Bounds are passed on as bounds.

In the case of `Cc1ccc(-c2cn(-c3ccc(CN4CCN(C)CC4)cc3)nn2)cc1Nc1nccc(-c2cccnc2)n1`, the figures for the IC50 in data set [1], in data set [2] and in data set [3] were 6.16 µM, 4.7 µM and 6740 nM, respectively. The CC50 in data set [4] is 4.15 µM.
For the compound `COc1ccc(-c2cn(-c3ccc(C)c(Nc4nccc(-c5cccnc5)n4)c3)nn2)cc1C(F)(F)F`, the half-inhibitory concentration (IC50) came to 30 µM in data set [1], 11.2 µM in data set [2] and 21200 nM in data set [3].
The like results for `Cc1ccc(-c2nnc(-c3cc(C(F)(F)F)cc(C(F)(F)F)c3)o2)cc1Nc1nccc(-c2cccnc2)n1` were, in that order, above 30 µM, above 30 µM and above 30000 nM.
`Cc1ccc(-n2cc(C(C)O)nn2)cc1Nc1nccc(-c2cccnc2)n1` (stereo not drawn): the IC50 was found to be 12.7 µM in data set [1], 15.3 µM in data set [2] and 25500 nM in data set [3].
The like results for `Cc1ccc(-c2cn(-c3ccc(CN4CCCCC4)cc3)nn2)cc1Nc1nccc(-c2cccnc2)n1` were, in that order, 1.75 µM, 3.29 µM and 740 nM.
The like results for `Cc1ccc(-c2cn(-c3ccc(CN4CCOCC4)cc3)nn2)cc1Nc1nccc(-c2cccnc2)n1` were, in that order, 1.32 µM, 22.6 µM and 6960 nM.
Take `Cc1ccc(-c2nnc(-c3ccc(CN4CCN(CCN=C=S)CC4)c(C(F)(F)F)c3)o2)cc1Nc1nccc(-c2cccnc2)n1`: the IC50 in data set [1] was determined as 0.94 µM; in data set [2] it was 0.5 µM; in data set [3] it was 70 nM.
With `Cc1ccc(-n2cc(-c3ccc(C)c(C(F)(F)F)c3)nn2)cc1Nc1nccc(-c2cccnc2)n1`, the values for the IC50 in data set [1], in data set [2] and in data set [3] were above 30 µM, above 30 µM and above 30000 nM, respectively.
As for `Cc1ccc(-c2nnc(-c3ccc(CN4CCN(CCN=C=S)CC4)cc3)o2)cc1Nc1nccc(-c2cccnc2)n1`, the IC50 in data set [1] was determined as 0.37 µM; in data set [2] it was 0.92 µM; in data set [3], 290 nM.
`COc1ccc(-n2cc(-c3ccc(C)c(Nc4nccc(-c5cccnc5)n4)c3)nn2)cc1`: the IC50 in data set [2] is above 30 µM; in data set [3], above 30000 nM.
Take `Cc1ccc(-n2cc(CCO)nn2)cc1Nc1nccc(-c2cccnc2)n1`: the IC50 turned out to be 6.54 µM in data set [1], 10.7 µM in data set [2] and 9100 nM in data set [3].
The like results for `Cc1ccc(-c2cn(-c3ccc(N4CCOCC4)cc3)nn2)cc1Nc1nccc(-c2cccnc2)n1` were, in that order, 5.28 µM, 23.4 µM and above 30000 nM.
The like results for `CCN(CC)c1ccc(-n2cc(-c3ccc(C)c(Nc4nccc(-c5cccnc5)n4)c3)nn2)cc1` were, in that order, 2.93 µM, above 30 µM and 13600 nM.
Turning to `Cc1ccc(-c2nnc(-c3ccc(CN4CCN(CCO)CC4)cc3)o2)cc1Nc1nccc(-c2cccnc2)n1`, the figures for the IC50 in data set [1], in data set [2] and in data set [3] were 4.53 µM, 4.85 µM and 810 nM, respectively.
The like results for `Cc1ccc(-c2nnc(-c3cccnc3)o2)cc1Nc1nccc(-c2cccnc2)n1` were, in that order, above 30 µM, above 30 µM and above 30000 nM.
As for `C=CC(=O)NCCN1CCN(Cc2ccc(-c3nnc(-c4ccc(C)c(Nc5nccc(-c6cccnc6)n5)c4)o3)cc2C(F)(F)F)CC1`, the IC50 in data set [2] turned out to be 0.6 µM; in data set [3], 2660 nM.
As to `Cc1ccc(-n2cc(CCCCO)nn2)cc1Nc1nccc(-c2cccnc2)n1`, the IC50 in data set [2] is 11.2 µM.
`Cc1ccc(-c2nnc(-c3ccc(CN4CCN(CCN)CC4)c(C(F)(F)F)c3)o2)cc1Nc1nccc(-c2cccnc2)n1`: the figures for the IC50 in data set [1], in data set [2] and in data set [3] were 0.48 µM, 0.3 µM and 20 nM, respectively. For the same compound, in data set [5], the “Ratio IC50” value came to 30.
Turning to `Cc1ccc(-c2cn(-c3ccc(CN4CCCC4)cc3)nn2)cc1Nc1nccc(-c2cccnc2)n1`, the results for the IC50 in data set [1], in data set [2] and in data set [3] were 5.42 µM, 3.89 µM and 1570 nM, respectively.
Turning to `Cc1ccc(-c2cn(-c3ccc(CN4CCN(C)CC4)c(C(F)(F)F)c3)nn2)cc1Nc1nccc(-c2cccnc2)n1`, the IC50 in data set [1] worked out at 1.04 µM; in data set [2], 0.03 µM; in data set [3] it was 20 nM. In addition, the CC50 in data set [4] was 2.66 µM.
As for `Cc1ccc(-n2cc(-c3ccc(CN4CCN(C)CC4)cc3)nn2)cc1Nc1nccc(-c2cccnc2)n1`, the results for the IC50 in data set [2] and in data set [6] were 0.79 µM and 890 nM, respectively. Besides, the CC50 in data set [4] turned out to be 14.9 µM.
As to `Cc1ccc(-c2nnc(-c3ccc(F)c(C(F)(F)F)c3)o2)cc1Nc1nccc(-c2cccnc2)n1`, the IC50 in data set [1] was above 30 µM; in data set [2], 29.7 µM; in data set [3], above 30000 nM.
Consider `Cc1ccc(-c2nnc(-c3ccc(CN4CCN(C)CC4)c(C(F)(F)F)c3)o2)cc1Nc1nccc(-c2cccnc2)n1`, for which the IC50 in data set [1] was determined as 0.58 µM; in data set [2] it was 0.51 µM; in data set [3], 50 nM. Also, in data set [5], the “Ratio IC50” value stood at 30. In data set [4], the CC50 came to 2.17 µM.
Consider `Cc1ccc(-n2cc(-c3cc(C(F)(F)F)cc(C(F)(F)F)c3)nn2)cc1Nc1nccc(-c2cccnc2)n1`, for which the IC50 in data set [1] was 9.93 µM; in data set [2], 2.65 µM; in data set [3], 1600 nM.
The like results for `Cc1ccc(-c2nnc(-c3ccc(CN4CCN(CCO)CC4)c(C(F)(F)F)c3)o2)cc1Nc1nccc(-c2cccnc2)n1` were, in that order, 0.98 µM, 1.81 µM and 390 nM.
As to `Cc1ccc(-c2nnc(-c3ccc(C)c(C(F)(F)F)c3)o2)cc1Nc1nccc(-c2cccnc2)n1`, the IC50 in data set [1] is above 30 µM; in data set [2] it was above 30 µM; in data set [3], above 30000 nM.
For `Cc1ccc(-c2cn(-c3cc(C(F)(F)F)ccc3N3CCOCC3)nn2)cc1Nc1nccc(-c2cccnc2)n1`, the values for the IC50 in data set [1], in data set [2] and in data set [3] were 2.43 µM, 9.99 µM and 17500 nM, respectively.
Turning to `Cc1ccc(-c2cn(-c3ccccc3N3CCOCC3)nn2)cc1Nc1nccc(-c2cccnc2)n1`, the IC50 is 0.44 µM in data set [1], 5.86 µM in data set [2] and 1490 nM in data set [3]. Also, the “Ratio IC50” value in data set [5] was 30.
Turning to `COc1cc(/C=C/C(=O)CC(=O)/C=C/c2ccc(OCCN3CCN(Cc4ccc(-c5nnc(-c6ccc(C)c(Nc7nccc(-c8cccnc8)n7)c6)o5)cc4)CC3)c(OC)c2)ccc1O`, the values for the IC50 in data set [1], in data set [2] and in data set [3] were above 30 µM, above 30 µM and above 30000 nM, respectively.
In the case of `Cc1ccc(NC(=O)c2ccc(CN3CCN(C)CC3)cc2)cc1Nc1nccc(-c2cccnc2)n1` [IMATINIB], the IC50 stood at 16.7 µM in data set [1] and 30 nM in data set [3]. Further, the CC50 in data set [4] was determined as 20.5 µM.
`Cc1nnc(-c2ccc(C)c(Nc3nccc(-c4cccnc4)n3)c2)o1`: the IC50 is 18 µM in data set [1], above 30 µM in data set [2] and above 30000 nM in data set [3].
In the case of `Cc1ccc(-c2nnc(-c3ccc(CN4CCN(C)CC4)cc3)o2)cc1Nc1nccc(-c2cccnc2)n1`, the results for the IC50 in data set [1], in data set [2] and in data set [3] were 1.78 µM, 4.9 µM and 570 nM, respectively. Also, the CC50 in data set [4] came out at 7.63 µM.
The like results for `Cc1ccc(-n2cc(-c3ccc(CN4CCN(C)CC4)c(C(F)(F)F)c3)nn2)cc1Nc1nccc(-c2cccnc2)n1` were, in that order, 1.27 µM, 0.04 µM, 20 nM and 8.18 µM.

A word on the IC50: it is the point on the concentration scale where inhibition reaches its midpoint. The term CC50 denotes the concentration that lowers cell viability or growth by half.
